From ChEMBL document CHEMBL3585299, “Design and synthesis of novel ROR inverse agonists with a dibenzosilole scaffold as a hydrophobic core structure” (Bioorg Med Chem, 2015)

Experiments:
Format in all cases: cell-based
[1] = biological target: T1, Nuclear receptor ROR-gamma (Homo sapiens, UniProt P51449); experiment: Inverse agonist activity at human ROR-gamma1 transfected in HEK293 cells after 16 hrs by luciferase reporter gene assay
T1 sequence (P51449 whole entry): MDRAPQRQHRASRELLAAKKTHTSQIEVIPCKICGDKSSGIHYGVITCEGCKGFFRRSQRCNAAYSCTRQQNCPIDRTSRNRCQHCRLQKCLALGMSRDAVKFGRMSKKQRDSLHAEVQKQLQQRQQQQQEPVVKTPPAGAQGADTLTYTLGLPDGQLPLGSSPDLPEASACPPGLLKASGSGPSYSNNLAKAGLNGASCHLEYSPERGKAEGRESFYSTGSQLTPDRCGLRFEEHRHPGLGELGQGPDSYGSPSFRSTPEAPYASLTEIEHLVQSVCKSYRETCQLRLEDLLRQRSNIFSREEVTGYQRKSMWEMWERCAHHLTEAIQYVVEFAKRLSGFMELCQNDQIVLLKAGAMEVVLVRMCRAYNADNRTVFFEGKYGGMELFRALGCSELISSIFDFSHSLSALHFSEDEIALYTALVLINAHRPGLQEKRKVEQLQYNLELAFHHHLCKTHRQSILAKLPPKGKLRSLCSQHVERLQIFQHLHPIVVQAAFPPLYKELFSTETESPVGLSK

[2] = biological target: T2, Nuclear receptor ROR-beta (Homo sapiens) (UniProt Q92753); experiment: Inverse agonist activity at human ROR-beta1 transfected in HEK293 cells at 10 uM after 16 hrs by luciferase reporter gene assay relative to control
T2 sequence (whole entry): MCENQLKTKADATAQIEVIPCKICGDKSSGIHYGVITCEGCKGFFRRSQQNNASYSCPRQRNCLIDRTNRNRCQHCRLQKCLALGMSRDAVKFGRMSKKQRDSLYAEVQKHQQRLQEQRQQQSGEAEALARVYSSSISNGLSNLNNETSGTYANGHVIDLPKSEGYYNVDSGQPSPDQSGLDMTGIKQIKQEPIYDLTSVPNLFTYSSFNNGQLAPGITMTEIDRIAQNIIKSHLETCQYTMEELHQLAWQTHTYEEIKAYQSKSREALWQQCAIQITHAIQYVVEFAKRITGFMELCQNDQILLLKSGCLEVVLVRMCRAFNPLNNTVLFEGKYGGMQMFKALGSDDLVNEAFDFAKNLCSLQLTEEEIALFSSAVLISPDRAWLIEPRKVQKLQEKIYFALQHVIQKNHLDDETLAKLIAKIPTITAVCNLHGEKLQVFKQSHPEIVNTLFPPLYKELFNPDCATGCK
In short: (§1)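 HEK293 cells grown in DMEM with 5% FBS plus penicillin/streptomycin, 37 °C, 5% CO2, seeded at 20% confluence 24 h before transfection. Calcium phosphate cotransfection per well: 150 ng receptor expression plasmid, 500 ng luciferase reporter, 10 ng β-galactosidase vector. After 8 h, compound at 10 µM or DMSO for 16 h. Luciferase normalized to β-galactosidase, inhibition expressed as percent of control, transfections in triplicate.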

[3] = biological target: T3, Nuclear receptor ROR-gamma (Homo sapiens) (UniProt P51449); experiment: Inverse agonist activity at human ROR-gamma1 transfected in HEK293 cells at 10 uM after 16 hrs by luciferase reporter gene assay relative to control; in short: as §1
T3 sequence (whole entry): T1 sequence (P51449 whole entry)

[4] = biological target: T4, Nuclear receptor ROR-alpha (Homo sapiens, UniProt P35398); experiment: Inverse agonist activity at human ROR-alpha1 transfected in HEK293 cells after 16 hrs by luciferase reporter gene assay
T4 sequence (P35398 whole entry): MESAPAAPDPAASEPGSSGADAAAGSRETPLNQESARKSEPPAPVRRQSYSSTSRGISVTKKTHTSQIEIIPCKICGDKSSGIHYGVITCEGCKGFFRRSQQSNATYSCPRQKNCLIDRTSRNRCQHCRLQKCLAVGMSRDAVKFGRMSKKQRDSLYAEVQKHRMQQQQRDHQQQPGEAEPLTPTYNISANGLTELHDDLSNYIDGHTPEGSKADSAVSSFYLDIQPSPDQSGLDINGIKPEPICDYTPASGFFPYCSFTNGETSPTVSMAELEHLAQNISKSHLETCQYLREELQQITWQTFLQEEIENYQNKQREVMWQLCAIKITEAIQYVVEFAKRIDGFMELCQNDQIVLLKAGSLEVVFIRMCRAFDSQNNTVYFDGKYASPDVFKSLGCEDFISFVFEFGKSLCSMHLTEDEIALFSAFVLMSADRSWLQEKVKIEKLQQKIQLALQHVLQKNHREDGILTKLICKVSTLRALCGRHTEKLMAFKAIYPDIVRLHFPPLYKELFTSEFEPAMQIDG

[5] = biological target: T5, Nuclear receptor ROR-beta (Homo sapiens, UniProt Q92753); experiment: Inverse agonist activity at human ROR-beta1 transfected in HEK293 cells after 16 hrs by luciferase reporter gene assay
T5 sequence (Q92753 whole entry): T2 sequence (whole entry)

Row | Compound | IC50 [1] [µM] | inhibition [2] [%] | inhibition [3] [%] | IC50 [4] [µM] | IC50 [5] [µM]
1 | CC[Si]1(CC)c2ccccc2-c2cc(C(O)(C(F)(F)F)C(F)(F)F)ccc21 | 4.2 | 28 | – | – | –
2 | CCCC[Si]1(CCCC)c2ccccc2-c2cc(CC)ccc21 | – | < 5 | 18 | – | –
3 | CCCCn1c(=O)c2ccccc2c2cc(C(O)(C(F)(F)F)C(F)(F)F)ccc21 | 4.7 | – | – | 7.2 | 5.7
4 | CCCC[Si]1(CCCC)c2ccccc2-c2ccccc21 | – | < 5 | 13 | – | –
5 | CCCC[Si]1(CCCC)c2ccccc2-c2cc(C(C)O)ccc21 (stereo unspecified) | – | < 5 | < 5 | – | –
6 | C[Si]1(C)c2ccccc2-c2cc(C(O)(C(F)(F)F)C(F)(F)F)ccc21 | – | 40 | – | – | –
7 | CCCC[Si]1(CCCC)c2ccccc2-c2cc(C(C)=O)ccc21 | – | < 5 | < 5 | – | –
8 | CCCCn1c(=O)c2ccccc2c2cc(CC)ccc21 | – | 29 | 37 | – | –
